Results published in ChEMBL document CHEMBL4715822, “Structure-based lead optimization to improve antiviral potency and ADMET properties of phenyl-1H-pyrrole-carboxamide entry inhibitors targeted to HIV-1 gp120” (Eur J Med Chem, 2018).
Converted amounts (≈) assume the structure as drawn.

Experiments:
[1] = Cytotoxicity against human TZM-bl cells assessed as reduction in cell viability incubated for 3 days by XTT assay; assay type: cell-based; settings: TZM-bl cells, time 3 day
[2] = Cytotoxicity against human MT2 cells assessed as reduction in cell viability incubated for 4 days by XTT assay; assay type: cell-based; settings: MT2 cells, time 4 day
[3] = Induction viral infection in pseudovirus HIV1 ADA infected in dog Cf2Th-CCR5 cells incubated for overnight followed by pretreated for 30 mins and added to cells measured after 48 hrs by luciferase-based assay; assay type: cell-based; settings: human immunodeficiency virus 1, cf2th-ccr5, 48.5 h
[4] = Cytotoxicity against dog Cf2Th-CCR5 cells assessed as reduction in cell viability incubated for 48 hrs by XTT assay; assay type: cell-based, Canis lupus familiaris; settings: Cf2Th-CCR5 cells
[5] = tested on: Human immunodeficiency virus 1; test: Antiviral activity against pseudovirus HIV-1 HXB-2 harboring Env I424F mutant infected in human U87.CD4.CXCR4 cells assessed as reduction in viral infection pretreated for 30 mins before viral infection and measured after 3 days by luciferase based assay; assay type: functional, cell-based, M:B_HXB2R
Summary of the method: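 Pseudoviruses made in HEK293T by co-transfecting an Env-deleted backbone (pSG3Δenv or pNL4-3.Luc.R-.E-) with an HXB-2 Env plasmid carrying single or double substitutions; Env sequences confirmed by sequencing. Virus pretreated 30 min with graded compound, added to U87-CD4-CXCR4 cells (1 × 10⁴/well, plated overnight), incubated 3 days. Cells lysed, luciferase measured, IC50 calculated.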

[6] = Solubility in 5% DMSO at pH 7.4 at 500 uM incubated for 90 mins in shaker by spectrophotometry; assay type: physicochemical
Summary of the method: (§1)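 DMSO stock diluted to 500 μM in universal aqueous buffer pH 7.4 with 2 or 5% DMSO final; quadruplicate, 90 min shaking at room temperature in filter plate, vacuum filtered; filtrate in 20% acetonitrile read by UV absorbance at six wavelengths. Filtrate/standard ratio binned as ~500, 100–500 or <100 μM.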

[7] = Solubility in 2 % DMSO at pH 7.4 at 500 uM incubated for 90 mins in shaker by spectrophotometry; assay type: physicochemical; summary of the method: as §1
[8] = Apparent permeability across apical to basolateral side in human Caco2 cells incubated for 2 hrs by LC-MS/MS analysis; assay type: ADME, cell-based, Caco-2; settings: Caco-2
Summary of the method: (§2)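 Caco-2 monolayers grown three weeks to differentiate; compound in transport buffer pH 7.4 (glucose, 10 mM HEPES, HBSS) added apical (A-B) or basal (B-A) side, with or without 100 μM verapamil; 2 h incubation, both sides sampled. Lucifer yellow 100 μM on A side checks integrity (≤2% transport). Papp = (dQ/dt)/(C0 × A); efflux ratio = Papp(B→A)/Papp(A→B).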

[9] = Apparent permeability across basolateral to apical side in human Caco2 cells incubated for 2 hrs by LC-MS/MS analysis; assay type: ADME, cell-based, Caco-2; settings: Caco-2; summary of the method: as §2
[10] = Metabolic stability in human liver microsomes assessed as parent compound remaining at 3 uM incubated for 120 mins by LC-MS/MS analysis; assay type: ADME, Microsome; settings: read-out: Stabilty
[11] = Metabolic stability in human liver microsomes assessed as intrinsic clearance at 3 uM incubated for 120 mins by LC-MS/MS analysis; assay type: ADME, Microsome; settings: read-out: CLH
[12] = Protein binding in human plasma assessed as unbound fraction at 5 uM by LC-MS/MS analysis; assay type: ADME, cell-free
Cytochrome P450 2B6 = molecular target: T1, Cytochrome P450 2B6 (Homo sapiens, UniProt P20813); test: Inhibition of human liver microsome CYP2B6 using bupropion as substrate incubated for 20 mins by LC-MS/MS analysis; assay type: ADME, microsomes
T1 sequence (P20813 whole entry): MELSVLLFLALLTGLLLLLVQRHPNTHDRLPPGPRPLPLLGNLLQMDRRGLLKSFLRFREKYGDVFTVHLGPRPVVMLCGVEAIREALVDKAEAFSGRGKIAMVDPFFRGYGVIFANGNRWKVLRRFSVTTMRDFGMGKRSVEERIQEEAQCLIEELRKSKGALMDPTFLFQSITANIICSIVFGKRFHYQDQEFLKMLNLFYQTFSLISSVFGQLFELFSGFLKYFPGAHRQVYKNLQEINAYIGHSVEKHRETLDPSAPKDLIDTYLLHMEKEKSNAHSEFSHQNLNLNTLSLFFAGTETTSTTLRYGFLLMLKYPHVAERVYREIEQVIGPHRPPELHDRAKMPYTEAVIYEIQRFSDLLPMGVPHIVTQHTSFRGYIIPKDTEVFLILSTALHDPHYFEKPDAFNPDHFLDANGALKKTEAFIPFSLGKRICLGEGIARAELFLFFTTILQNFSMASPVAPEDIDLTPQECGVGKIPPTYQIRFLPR

Cytochrome P450 2C19 = Cytochrome P450 2C19 (Homo sapiens, UniProt P33261); test: Inhibition of human liver microsome CYP2C19 using mephenytoin as substrate incubated for 20 mins by LC-MS/MS analysis; assay type: ADME, microsomes
Chain of Cytochrome P450 2C19 (P33261 whole entry): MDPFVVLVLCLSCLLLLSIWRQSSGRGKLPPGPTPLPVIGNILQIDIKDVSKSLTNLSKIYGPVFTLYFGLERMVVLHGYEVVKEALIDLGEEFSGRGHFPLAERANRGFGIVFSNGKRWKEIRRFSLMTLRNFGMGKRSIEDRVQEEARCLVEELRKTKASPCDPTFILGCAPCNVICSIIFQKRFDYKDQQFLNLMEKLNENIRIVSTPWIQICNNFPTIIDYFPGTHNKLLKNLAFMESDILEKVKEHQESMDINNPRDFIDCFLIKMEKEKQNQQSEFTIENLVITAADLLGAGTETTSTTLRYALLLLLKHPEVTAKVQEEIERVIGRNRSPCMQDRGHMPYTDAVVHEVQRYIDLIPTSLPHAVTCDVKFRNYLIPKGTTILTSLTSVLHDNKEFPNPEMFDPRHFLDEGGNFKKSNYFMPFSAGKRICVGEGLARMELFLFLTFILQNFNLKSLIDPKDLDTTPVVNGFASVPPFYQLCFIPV

Cytochrome P450 3A4 = Cytochrome P450 3A4 (Homo sapiens, UniProt P08684); test: Inhibition of human liver microsome CYP3A4 using midazolam as substrate incubated for 20 mins by LC-MS/MS analysis; assay type: ADME, microsomes
Chain of Cytochrome P450 3A4 (P08684 whole entry): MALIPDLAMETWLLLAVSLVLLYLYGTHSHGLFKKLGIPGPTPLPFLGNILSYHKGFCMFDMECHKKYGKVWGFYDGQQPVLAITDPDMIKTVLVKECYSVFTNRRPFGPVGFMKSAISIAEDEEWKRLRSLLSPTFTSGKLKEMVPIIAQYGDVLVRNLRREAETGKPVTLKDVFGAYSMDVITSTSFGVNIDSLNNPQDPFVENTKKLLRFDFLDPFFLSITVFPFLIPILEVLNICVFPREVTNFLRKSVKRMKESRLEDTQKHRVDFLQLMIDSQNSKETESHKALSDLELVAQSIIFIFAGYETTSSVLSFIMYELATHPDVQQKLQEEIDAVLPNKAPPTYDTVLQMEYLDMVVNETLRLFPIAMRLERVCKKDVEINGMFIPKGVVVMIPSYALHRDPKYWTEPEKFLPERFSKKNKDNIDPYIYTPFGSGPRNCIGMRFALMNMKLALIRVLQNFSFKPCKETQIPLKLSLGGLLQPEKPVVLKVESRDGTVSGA

[13] = Cytotoxicity against human PBMC cells assessed as reduction in cell viability incubated for 1 hr followed by complete medium addition and measured after 48 hrs by XTT assay; assay type: cell-based

NC[C@H](NC(=O)c1ccc(-c2ccc(C(F)(F)F)c(F)c2)[nH]1)c1nc(CO)cs1
CC50 at 72 h [1]: 21.9 µM | CC50 at 96 h [2]: 22.1 µM | Activity [3]: Non-Toxic | CC50 at 48 h [4]: 34 µM | IC50 [5]: 0.88 µM | solubility kinetic at […], 500 µM [6]: 100 µM (≈ 42.8 µg/mL) | solubility kinetic at […], 500 µM [7]: 100 µM (≈ 42.8 µg/mL) | Papp A→B at 2 h [8]: 0.602 ×10⁻⁶ cm/s | Papp B→A at 2 h [9]: 17.7 ×10⁻⁶ cm/s | remaining at 2 h, 3 µM [10]: 88.5% | microsomal CLint at 3 µM [11]: 1.8 µL/min/mg | fraction unbound at 5 µM [12]: 0.00949 | IC50 (Cytochrome P450 2B6): > 25 µM | IC50 (Cytochrome P450 2C19): > 25 µM | IC50 (Cytochrome P450 3A4): > 25 µM | CC50 at 49 h [13]: 38.7 µM
